Measured values as given in ChEMBL document CHEMBL4330127, “Discovery of Novel Pyruvate Dehydrogenase Kinase 4 Inhibitors for Potential Oral Treatment of Metabolic Diseases” (J Med Chem, 2019).
Calls of active or inactive are those of the source. The rule behind the calls is not given here.

Assays:
RKO [1] = test: Antiproliferative activity against human RKO cells up to 50 uM up to 72 hrs by CCK8 assay; assay type: functional, cell-based
Method in brief: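 HCT116 and RKO cells were treated with compound alone or with oxaliplatin and grown for 0–72 h. Viability was read by CCK-8 colorimetry at 450 nm.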

RKO [2] = test: Induction of apoptosis in human RKO cells assessed as live cells at 10 uM after 24 hrs by Annexin V/propidium iodide staining based flow cytometry (reference value: 82.4%); assay type: functional
RKO [3] = test: Induction of apoptosis in human RKO cells assessed as necrotic cells at 25 uM after 24 hrs by Annexin V/propidium iodide staining based flow cytometry (reference value: 0.56%); assay type: functional
RKO [4] = test: Induction of apoptosis in human RKO cells assessed as early apoptotic cells at 25 uM after 24 hrs in presence of oxaliplatin by Annexin V/propidium iodide staining based flow cytometry (reference value: 6.33%); assay type: functional
[5] = Volume of distribution at steady state in rat at 5 mg/kg, iv; assay type: ADME, organism-based; details: in vivo, read-out: Vdss
HCT-116 [6] = test: Induction of apoptosis in human HCT116 cells assessed as late apoptotic cells at 50 uM after 24 hrs by Annexin V/propidium iodide staining based flow cytometry (reference value: 8.36%); assay type: functional
[7] = biological target: T1, [Pyruvate dehydrogenase (acetyl-transferring)] kinase isozyme 4, mitochondrial (Homo sapiens, UniProt Q16654); test: Inhibition of PDK4 (unknown origin) at 10 uM relative to control
Target sequence in this assay (Q16654 whole entry, looked up): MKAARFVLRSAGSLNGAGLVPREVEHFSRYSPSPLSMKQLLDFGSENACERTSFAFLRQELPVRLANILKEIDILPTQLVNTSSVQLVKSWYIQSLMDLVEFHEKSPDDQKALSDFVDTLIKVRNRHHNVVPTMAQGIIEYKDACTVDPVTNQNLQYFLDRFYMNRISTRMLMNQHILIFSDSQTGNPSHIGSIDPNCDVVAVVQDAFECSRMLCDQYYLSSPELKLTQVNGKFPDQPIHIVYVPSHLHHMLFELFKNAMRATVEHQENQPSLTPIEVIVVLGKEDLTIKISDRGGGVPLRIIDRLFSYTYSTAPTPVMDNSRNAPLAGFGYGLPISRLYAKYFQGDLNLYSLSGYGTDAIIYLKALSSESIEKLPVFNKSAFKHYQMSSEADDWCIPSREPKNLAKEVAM

[8] = Metabolic stability in rat liver microsomes assessed as parent compound remaining after 30 mins by LC-MS/MS analysis; assay type: ADME, Microsome; details: read-out: Stability
RKO [9] = test: Induction of apoptosis in human RKO cells assessed as necrotic cells at 25 uM after 24 hrs in presence of oxaliplatin by Annexin V/propidium iodide staining based flow cytometry (reference value: 0.22%); assay type: functional
[10] = Drug metabolism in human liver microsomes assessed as hydroxyl metabolite formation at 100 uM preincubated for 5 mins followed by NADPH/UDPGA addition and measured up to 2 hrs by LC-MS/MS analysis; assay type: ADME, Microsome
Method in brief: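 Pooled human liver microsomes (1.0 mg/mL) were mixed with alamethicin (25 μg/mg protein) and kept on ice for 15 min. Substrate (100 μM) was added and the mix preincubated 5 min at 37 °C. NADPH (1.3 mM) and UDPGA (5 mM) were then added and incubation ran 2 h with agitation. The reaction was stopped with ice-cold acetonitrile, centrifuged, and the supernatant analysed by LC-MS/MS (ESI positive, transition 358.2 → 84.1).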

RKO [11] = test: Cell cycle arrest in human RKO cells assessed as accumulation at sub-G1 phase at 25 uM after 24 hrs propidium iodide staining based flow cytometry (reference value: 17.6%); assay type: functional
HCT-116 [12] = test: Induction of apoptosis in human HCT116 cells assessed as increase in cleaved caspase-3 expression at 10 to 50 uM after 24 hrs by Western blot analysis; assay type: functional, cell-based
Method in brief: (§1)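 HCT116 and RKO cells given a range of compound doses for 24 h; lysates probed by Western blot for apoptosis-related proteins (p53, BAX, BCLxL).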

[13] = Cmax in rat at 10 mg/kg, po; assay type: ADME, organism-based; set-up: dose 10 mg/kg, route oral; details: in vivo
Method in brief: (§2)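 Male rats given a single dose, 5 mg/kg intravenously or 10 mg/kg orally. Plasma PK parameters were reported as mean ± SD: AUCt, AUC∞, Cmax, Tmax, T1/2, CL, Vss and oral bioavailability F.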

RKO [14] = test: Cell cycle arrest in human RKO cells assessed as accumulation at S phase at 10 uM after 24 hrs propidium iodide staining based flow cytometry (reference value: 19.2%); assay type: functional
RKO [15] = test: Induction of apoptosis in human RKO cells assessed as necrotic cells at 50 uM after 24 hrs by Annexin V/propidium iodide staining based flow cytometry (reference value: 0.56%); assay type: functional
HCT-116 [16] = test: Induction of apoptosis in human HCT116 cells assessed as live cells at 50 uM after 24 hrs by Annexin V/propidium iodide staining based flow cytometry (reference value: 84.4%); assay type: functional
[17] = biological target: T1, [Pyruvate dehydrogenase (acetyl-transferring)] kinase isozyme 4, mitochondrial; test: Inhibition of PDK4 (unknown origin)
Target sequence in this assay (Q16654 whole entry): as the sequence (Q16654 whole entry, looked up) above

RKO [18] = test: Cell cycle arrest in human RKO cells assessed as accumulation at G2/M phase at 10 uM after 24 hrs propidium iodide staining based flow cytometry (reference value: 23.3%); assay type: functional
Method in brief: (§3)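 HCT116 and RKO cells were treated with compound alone or with oxaliplatin for 24 h before harvest. Cells were stained with propidium iodide, and DNA content was analysed by flow cytometry. Cell-cycle phase populations, including sub-G1, are given as percentages.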

[19] = AUC (0 to infinity) in rat at 5 mg/kg, iv; assay type: ADME, organism-based; set-up: dose 5 mg/kg, route intravenous, time infinity; details: in vivo; method in brief: as §2
HCT-116 [20] = test: Cell cycle arrest in human HCT116 cells assessed as accumulation at G2/M phase at 10 uM after 24 hrs propidium iodide staining based flow cytometry (reference value: 22.2%); assay type: functional; method in brief: as §3
HCT-116 [21] = test: Induction of apoptosis in human HCT116 cells assessed as increase in cleaved-PARP expression at 10 to 50 uM after 24 hrs by Western blot analysis; assay type: functional, cell-based; method in brief: as §1
HCT-116 [22] = test: Cell cycle arrest in human HCT116 cells assessed as accumulation at G1/G0 phase at 25 uM after 24 hrs propidium iodide staining based flow cytometry (reference value: 42%); assay type: functional; method in brief: as §3
Cytochrome P450 2C9 = Cytochrome P450 2C9 (Homo sapiens, UniProt P11712); test: Inhibition of CYP2C9 in human liver microsomes assessed as reduction in tolbutamide 4-hydroxylation by tandem mass spectrometry analysis; assay type: ADME
Sequence of Cytochrome P450 2C9 (P11712 whole entry): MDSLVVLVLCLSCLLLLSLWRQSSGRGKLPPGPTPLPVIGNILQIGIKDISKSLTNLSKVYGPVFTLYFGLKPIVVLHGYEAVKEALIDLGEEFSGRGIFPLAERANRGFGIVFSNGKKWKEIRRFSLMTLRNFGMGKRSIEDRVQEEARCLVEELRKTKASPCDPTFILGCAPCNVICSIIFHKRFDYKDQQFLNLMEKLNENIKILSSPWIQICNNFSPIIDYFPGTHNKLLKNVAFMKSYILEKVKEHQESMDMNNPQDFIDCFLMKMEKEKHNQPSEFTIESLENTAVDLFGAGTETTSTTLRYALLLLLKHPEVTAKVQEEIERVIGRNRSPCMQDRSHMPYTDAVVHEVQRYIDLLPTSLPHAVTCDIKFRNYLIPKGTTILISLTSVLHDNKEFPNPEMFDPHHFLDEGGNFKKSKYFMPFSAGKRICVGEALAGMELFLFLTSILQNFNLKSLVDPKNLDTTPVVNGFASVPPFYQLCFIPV
Method in brief: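 Pooled human liver microsomes incubated with compound at 0–50 μM final; CYP probe activities (phenacetin O-deethylation for 1A2, tolbutamide 4-hydroxylation for 2C9, omeprazole hydroxylation for 2C19, dextromethorphan O-demethylation for 2D6) run as a cocktail incubation and quantified by tandem MS; duplicates; IC50 derived.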

RKO [23] = test: Cell cycle arrest in human RKO cells assessed as accumulation at G1/G0 phase at 10 uM after 24 hrs propidium iodide staining based flow cytometry (reference value: 39.9%); assay type: functional; method in brief: as §3
RKO [24] = test: Cell cycle arrest in human RKO cells assessed as accumulation at sub-G1 phase at 50 uM after 24 hrs propidium iodide staining based flow cytometry (reference value: 17.6%); assay type: functional
RKO [25] = test: Induction of apoptosis in human RKO cells assessed as early apoptotic cells at 25 uM after 24 hrs by Annexin V/propidium iodide staining based flow cytometry (reference value: 9.62%); assay type: functional
RKO [26] = test: Induction of apoptosis in human RKO cells assessed as live cells at 50 uM after 24 hrs by Annexin V/propidium iodide staining based flow cytometry (reference value: 82.4%); assay type: functional
Mus musculus = test: Antidiabetic activity in high-fat diet induced obese C57BL/6J mouse assessed as reduction in blood glucose level at 100 mg/kg, po administered for 1 week starting from week 4 post high fat diet followed by glucose challenge and measured up to 120 mins by IPGTT; assay type: functional, organism-based
Method in brief: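 Eight-week-old C57BL/6J mice were fed a high-fat diet (60% kcal fat, 0.5% cholesterol, 10% fructose) for 4 weeks. From week 4 they were dosed orally for 1 week (n = 6 per group), with sitagliptin 10 mg/kg as comparator. An intraperitoneal glucose tolerance test (1.5 g/kg glucose) followed, and the area under the curve was calculated.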

## Cl.O=C1c2ccccc2C(=O)c2c1cccc2-c1cnn(C2CCNCC2)c1
RKO [1]
  Activity: Active
RKO [2]
  Activity: 82.8%
RKO [3]
  Activity: 4.61%
RKO [4]
  Activity: 24.4%
[5]
  Vd: 5.52 L/kg
HCT-116 [6]
  Activity: 54.5%
[7]
  inhibition: 50.1%
[8]
  remaining at 0.5 h: 67.8%
RKO [9]
  Activity: 5.07%
[10]
  Drug metabolism: Metabolite_Detected
RKO [11]
  Activity: 58.7%
HCT-116 [12]
  Activity: Active
[13]
  Cmax: 565 ng/mL
RKO [14]
  Activity: 13.8%
RKO [15]
  Activity: 0.006%
HCT-116 [16]
  Activity: 21.2%
[17]
  IC50: 84 nM
RKO [18]
  Activity: 18.1%
[19]
  AUC(0-inf): 7610 ng·h/mL
HCT-116 [20]
  Activity: 14.9%
HCT-116 [21]
  Activity: Active
HCT-116 [22]
  Activity: 19%
Cytochrome P450 2C9
  IC50: > 50000 nM
RKO [23]
  Activity: 46.7%
RKO [24]
  Activity: 91.1%
RKO [25]
  Activity: 19.3%
RKO [26]
  Activity: 9.59%
Mus musculus
  Activity: Active
